The record followed here is ChEMBL document CHEMBL3739273, “Synthesis, biological activity evaluation and molecular docking studies of novel coumarin substituted thiazolyl-3-aryl-pyrazole-4-carbaldehydes” (Bioorg Med Chem Lett, 2015).

Experiment [1] in a line: Anticancer activity against human DU145 cells assessed as cell viability after 48 hrs by MTT assay. The experiment is classed as functional, cell-based. The following applies: DU-145, 48 h. In outline: (§1)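 MTT cytotoxicity assay in human DU-145 prostate, MCF-7 breast and HeLa cervical cancer cell lines. Doxorubicin was the reference drug.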
A general note: Formazan colour is commonly taken as a measure of viable cells.

For a further experiment, the system named is HeLa. As to the kind of experiment: Anticancer activity against human HeLa cells assessed as cell viability after 48 hrs by MTT assay. The experiment is classed as functional, cell-based. The procedure, abridged:
as §1

The subject of another experiment is MCF7. As to the kind of experiment: Anticancer activity against human MCF7 cells assessed as cell viability after 48 hrs by MTT assay. The experiment is classed as functional, cell-based. To be noted: MCF7, 48 h. In outline:
as §1

For experiment [2], the system named is Bacillus cereus. Briefly: Antibacterial activity against Bacillus cereus ATCC 14579 assessed as growth inhibition at 100 ug/ml after 24 hrs by agar well diffusion method. Format: functional. In outline:
(§2)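 Agar well diffusion. Compounds were tested at 10, 20, 100, 200 and 300 µg/mL, and the zone of inhibition was measured in mm. Gentamycin sulfate was the reference drug.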
A general note: A growth-free zone around the sample is the usual read-out of agar diffusion tests.

The subject of experiment [3] is Bacillus spizizenii. As to the kind of experiment: Antibacterial activity against Bacillus subtilis ATCC 6633 assessed as growth inhibition at 100 ug/ml after 24 hrs by agar well diffusion method. The experiment is classed as functional, organism-based. The procedure, abridged:
as §2

Experiment [4] has as its system Proteus vulgaris. As to the kind of experiment: Antibacterial activity against Proteus vulgaris ATCC 13315 assessed as growth inhibition at 100 ug/ml after 24 hrs by agar well diffusion method. The experiment is classed as functional. The procedure, abridged: as §2
Experiment [5] relates to Staphylococcus aureus. As to the kind of experiment: Antibacterial activity against methicillin-resistant Staphylococcus aureus NCTC 13616 assessed as growth inhibition at 100 ug/ml after 24 hrs by agar well diffusion method. Format: functional, organism-based. The procedure, abridged:
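Agar well diffusion assay with compounds applied to wells at several concentrations, including the 100 level reported here. The zone of inhibition was measured in mm. Gentamycin sulfate was the standard drug.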

Experiment [6] deals with Klebsiella pneumoniae. Briefly: Antibacterial activity against Klebsiella pneumoniae ATCC 43816 assessed as growth inhibition at 100 ug/ml after 24 hrs by agar well diffusion method. The experiment is classed as functional. In outline: as §2
Experiment [7] has as its system Escherichia coli. Briefly: Antibacterial activity against Escherichia coli ATCC 8739 assessed as growth inhibition at 100 ug/ml after 24 hrs by agar well diffusion method. The experiment is classed as functional. The procedure, abridged:
as §2

In experiment [8] the test system is Escherichia coli. As to the kind of experiment: Antibacterial activity against Escherichia coli ATCC 8739 after 24 hrs by microtiter plate method. Format: functional. In outline:
(§3)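 Test concentrations reported in µg/mL. Gentamycin sulfate and ampicillin were the reference drugs.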

The subject of experiment [9] is Klebsiella pneumoniae. Briefly: Antibacterial activity against Klebsiella pneumoniae ATCC 43816 after 24 hrs by microtiter plate method. Format: functional. The procedure, abridged: as §3
For experiment [10], the system named is Proteus vulgaris. As to the kind of experiment: Antibacterial activity against Proteus vulgaris ATCC 13315 after 24 hrs by microtiter plate method. The experiment is classed as functional. In outline: as §3
Experiment [11] relates to Staphylococcus aureus. As to the kind of experiment: Antibacterial activity against methicillin-resistant Staphylococcus aureus NCTC 13616 after 24 hrs by microtiter plate method. Format: functional.
The test system of experiment [12] is Bacillus spizizenii. Briefly: Antibacterial activity against Bacillus subtilis ATCC 6633 after 24 hrs by microtiter plate method. Format: functional. In outline: as §3
In experiment [13] the test system is Bacillus cereus. Briefly: Antibacterial activity against Bacillus cereus ATCC 14579 after 24 hrs by microtiter plate method. The experiment is classed as functional. The procedure, abridged:
as §3

The subject of experiment [14] is Escherichia coli. As to the kind of experiment: Bactericidal activity against Escherichia coli ATCC 8739 after 24 hrs. The experiment is classed as functional. To be noted: for MBC: ATCC 8739, 24 h, read-out: MBC99.9. The procedure, abridged: (§4)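 MBC determined by a standard MBC protocol alongside the MIC, with values in µg/mL. Gentamycin sulfate and ampicillin were the references.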

Experiment [15] deals with Klebsiella pneumoniae. As to the kind of experiment: Bactericidal activity against Klebsiella pneumoniae ATCC 43816 after 24 hrs. The experiment is classed as functional. To be noted: for MBC: ATCC 43816, 24 h, read-out: MBC99.9. In outline: as §4
For experiment [16], the system named is Proteus vulgaris. As to the kind of experiment: Bactericidal activity against Proteus vulgaris ATCC 13315 after 24 hrs. Format: functional. The following applies: for MBC: ATCC 13315, 24 h, read-out: MBC99.9. In outline: as §4
In experiment [17] the test system is Staphylococcus aureus. As to the kind of experiment: Bactericidal activity against methicillin-resistant Staphylococcus aureus NCTC 13616 after 24 hrs. The following applies: for MBC: NCTC 13616, 24 h, read-out: MBC99.9. The experiment is classed as functional. The procedure, abridged:
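MBC determined by a standard MBC protocol run alongside the MIC determination. Gentamycin sulfate and ampicillin served as reference drugs.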

In experiment [18] the test system is Bacillus spizizenii. Briefly: Bactericidal activity against Bacillus subtilis ATCC 6633 after 24 hrs. The experiment is classed as functional. The following applies: for MBC: ATCC 6633, 24 h, read-out: MBC99.9. In outline:
as §4

Experiment [19] relates to Bacillus cereus. Briefly: Bactericidal activity against Bacillus cereus ATCC 14579 after 24 hrs. The following applies: for MBC: ATCC 14579, 24 h, read-out: MBC99.9. Format: functional. The procedure, abridged: as §4
Another experiment concerns the target T1, Cytochrome P450 2A6 (Homo sapiens, UniProt P11509).
T1 sequence (P11509 whole entry): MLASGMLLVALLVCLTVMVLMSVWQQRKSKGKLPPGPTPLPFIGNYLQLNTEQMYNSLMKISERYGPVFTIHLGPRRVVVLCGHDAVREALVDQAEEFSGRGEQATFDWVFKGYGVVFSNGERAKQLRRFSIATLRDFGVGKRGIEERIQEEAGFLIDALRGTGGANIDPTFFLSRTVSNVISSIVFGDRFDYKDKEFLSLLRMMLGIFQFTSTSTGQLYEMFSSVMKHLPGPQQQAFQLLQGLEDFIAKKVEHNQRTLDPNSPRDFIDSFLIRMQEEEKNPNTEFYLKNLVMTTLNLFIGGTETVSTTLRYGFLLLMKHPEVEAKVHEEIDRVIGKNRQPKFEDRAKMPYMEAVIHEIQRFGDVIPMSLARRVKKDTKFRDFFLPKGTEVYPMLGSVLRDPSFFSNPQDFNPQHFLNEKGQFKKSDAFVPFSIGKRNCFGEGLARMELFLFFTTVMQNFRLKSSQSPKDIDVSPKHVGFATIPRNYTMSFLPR
As to the kind of experiment: Inhibition of human microsomal CYP2A6. Format: ADME.

pIC50, pKi: −log10 of the molar value. Values after ≈ are worked out from the molar mass of the structure shown. Active and inactive are the calls of the source. The calls are words filed in the database; no cut-off is given here.

For the molecule `COc1cccc2c1C(=O)c1c(O)c3c(c(O)c1C2=O)C[C@@](O)(C(=O)CO)C[C@@H]3O[C@H]1C[C@H](N)[C@H](O)[C@H](C)O1` [DOXORUBICIN], the negative logarithm of the IC50 (pIC50) in [1] was 5.60; in the experiment on HeLa it was 5.41.
For `COc1cccc2cc(-c3csc(-n4cc(C=O)c(-c5ccc(Cl)cc5)n4)n3)c(=O)oc12`, the pIC50 in experiment [1] is 4.42; in the experiment on MCF7, 4.14; in the experiment with HeLa it was 4.38. The “growth inhibition (GI)” value in the experiment with Bacillus cereus [2], with Bacillus spizizenii [3], in the experiment with Proteus vulgaris [4], in the experiment on Staphylococcus aureus [5], in the experiment on Klebsiella pneumoniae [6] and in the experiment on Escherichia coli [7] was “Active” throughout. Besides, the minimal inhibitory concentration (MIC) in the experiment on Escherichia coli [8] (ATCC 8739, 24 h) stood at 125 µg/mL (≈ 270 µM); against Klebsiella pneumoniae [9] (ATCC 43816, 24 h) it was 129 µg/mL (≈ 278 µM); against Proteus vulgaris [10] (ATCC 13315, 24 h), 132 µg/mL (≈ 285 µM); in the experiment on Staphylococcus aureus [11] (NCTC 13616, 24 h) it was 139 µg/mL (≈ 300 µM); in the experiment with Bacillus spizizenii [12] (ATCC 6633, 24 h) it was 133 µg/mL (≈ 286 µM); with Bacillus cereus [13] (ATCC 14579, 24 h), 126 µg/mL (≈ 272 µM). Further, the MBC came to 185 µg/mL (≈ 399 µM) in the experiment on Escherichia coli [14]; 260 µg/mL (≈ 560 µM) with Klebsiella pneumoniae [15]; 260 µg/mL (≈ 560 µM) with Proteus vulgaris [16]; 275 µg/mL (≈ 593 µM) with Staphylococcus aureus [17]; 260 µg/mL (≈ 560 µM) in the experiment with Bacillus spizizenii [18]; 250 µg/mL (≈ 539 µM) in the experiment on Bacillus cereus [19]. The pKi on Cytochrome P450 2A6 was 8.49.
For `O=Cc1cn(-c2nc(-c3cc4cc(Cl)cc(Cl)c4oc3=O)cs2)nc1-c1ccccc1`, the values for the negative-log IC50 (pIC50) (in experiment [1]; with MCF7; in the experiment on HeLa) were 4.39, 4.12 and 4.86, respectively. For the same molecule, the “growth inhibition (GI)” value in the experiment on Bacillus cereus [2], with Bacillus spizizenii [3], with Proteus vulgaris [4], with Staphylococcus aureus [5], with Klebsiella pneumoniae [6] and in the experiment on Escherichia coli [7] was “Active” throughout. Further, the MIC against Escherichia coli [8] (ATCC 8739, 24 h) stood at 120 µg/mL (≈ 255 µM); in the experiment with Klebsiella pneumoniae [9] (ATCC 43816, 24 h), 118 µg/mL (≈ 252 µM); in the experiment with Proteus vulgaris [10] (ATCC 13315, 24 h), 132 µg/mL (≈ 281 µM); in the experiment with Staphylococcus aureus [11] (NCTC 13616, 24 h) it was 115 µg/mL (≈ 246 µM); against Bacillus spizizenii [12] (ATCC 6633, 24 h), 123 µg/mL (≈ 263 µM); in the experiment with Bacillus cereus [13] (ATCC 14579, 24 h), 117 µg/mL (≈ 250 µM). The MBC in the experiment on Escherichia coli [14] turned out to be 240 µg/mL (≈ 512 µM); with Klebsiella pneumoniae [15] it was 175 µg/mL (≈ 374 µM); with Proteus vulgaris [16] it was 260 µg/mL (≈ 555 µM); with Staphylococcus aureus [17], 175 µg/mL (≈ 374 µM); in the experiment with Bacillus spizizenii [18], 250 µg/mL (≈ 534 µM); in the experiment on Bacillus cereus [19], 175 µg/mL (≈ 374 µM). On Cytochrome P450 2A6, this molecule had a pKi of 8.51.
As for `Cc1ccc(-c2nn(-c3nc(-c4cc5cc(Br)ccc5oc4=O)cs3)cc2C=O)cc1`, the negative logarithm of the IC50 (pIC50) was 4.68 in [1], 4.45 in the experiment on MCF7 and 4.85 in the experiment with HeLa. The “growth inhibition (GI)” value with Bacillus cereus [2], with Bacillus spizizenii [3], in the experiment on Proteus vulgaris [4], in the experiment with Staphylococcus aureus [5], in the experiment with Klebsiella pneumoniae [6] and with Escherichia coli [7] was “Active” in each case. Further, the minimum inhibitory concentration (MIC) in the experiment on Escherichia coli [8] (ATCC 8739, 24 h) amounted to 135 µg/mL (≈ 273 µM); with Klebsiella pneumoniae [9] (ATCC 43816, 24 h), 124 µg/mL (≈ 252 µM); against Proteus vulgaris [10] (ATCC 13315, 24 h) it was 122 µg/mL (≈ 247 µM); in the experiment on Staphylococcus aureus [11] (NCTC 13616, 24 h), 138 µg/mL (≈ 280 µM); in the experiment with Bacillus spizizenii [12] (ATCC 6633, 24 h) it was 125 µg/mL (≈ 254 µM); with Bacillus cereus [13] (ATCC 14579, 24 h) it was 126 µg/mL (≈ 256 µM). Also, the MBC in the experiment on Escherichia coli [14] was found to be 270 µg/mL (≈ 548 µM); in the experiment on Klebsiella pneumoniae [15] it was 250 µg/mL (≈ 508 µM); in the experiment with Proteus vulgaris [16], 240 µg/mL (≈ 487 µM); with Staphylococcus aureus [17] it was 275 µg/mL (≈ 559 µM); in the experiment with Bacillus spizizenii [18], 250 µg/mL (≈ 508 µM); with Bacillus cereus [19], 250 µg/mL (≈ 508 µM). The same molecule showed a negative-log Ki (pKi) on Cytochrome P450 2A6 of 8.81.
Take GENTAMICIN: the MIC amounted to 2 µg/mL in the experiment with Escherichia coli [8]; 4 µg/mL in the experiment with Klebsiella pneumoniae [9]; 4 µg/mL in the experiment with Proteus vulgaris [10]; 22 µg/mL against Staphylococcus aureus [11]; 45 µg/mL against Bacillus spizizenii [12]; 10 µg/mL against Bacillus cereus [13]. Also, the MBC99.9 with Escherichia coli [14] was 8 µg/mL; in the experiment with Klebsiella pneumoniae [15], 16 µg/mL; with Proteus vulgaris [16] it was 8 µg/mL; with Staphylococcus aureus [17], 50 µg/mL; in the experiment with Bacillus spizizenii [18], 80 µg/mL; in the experiment on Bacillus cereus [19] it was 22 µg/mL.

What is called pIC50 is the negative decadic logarithm of the IC50, by convention in mol/L. For orientation: MIC means the lowest concentration found to suppress growth. In general, pKi refers to the negative decadic logarithm of the Ki, by convention in mol/L.
